ChEMBL document CHEMBL1138500 (J Med Chem, 2009)
Substitutions are numbered along the chain they refer to.

How the values were obtained:
[1] = molecular target: T1, Lysosomal acid glucosylceramidase (Homo sapiens, UniProt P04062); assay: Inhibition of human placental beta-glucocerebrosidase
T1 sequence (P04062 whole entry): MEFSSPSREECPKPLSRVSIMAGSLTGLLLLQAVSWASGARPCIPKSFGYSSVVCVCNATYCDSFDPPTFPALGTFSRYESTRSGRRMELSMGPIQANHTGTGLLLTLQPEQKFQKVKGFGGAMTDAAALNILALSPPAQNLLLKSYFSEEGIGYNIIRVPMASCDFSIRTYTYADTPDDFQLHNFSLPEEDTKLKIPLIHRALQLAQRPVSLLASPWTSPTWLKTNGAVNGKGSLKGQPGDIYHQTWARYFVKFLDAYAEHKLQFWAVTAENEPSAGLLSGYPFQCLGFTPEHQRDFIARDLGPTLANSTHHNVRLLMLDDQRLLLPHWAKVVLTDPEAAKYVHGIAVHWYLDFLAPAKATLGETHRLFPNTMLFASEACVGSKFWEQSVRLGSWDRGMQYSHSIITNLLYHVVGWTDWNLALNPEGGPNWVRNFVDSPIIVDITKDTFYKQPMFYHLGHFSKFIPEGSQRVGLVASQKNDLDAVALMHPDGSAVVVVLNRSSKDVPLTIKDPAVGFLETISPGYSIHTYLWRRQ

HL-60 = assay: Cytotoxicity against human HL60 cells assessed as dead cells at 100 uM after 3 days by propidium iodide staining based flow cytometry; type: cell-based; details: hl-60, 72 h
Outline: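 HL60 cells exposed to compound at 100 µM for 3 days; cytotoxicity reported as percentage of dead cells.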

[2] = system: T2, Lysosomal acid glucosylceramidase (Homo sapiens), P04062 [N409S]; assay: Activation of beta-glucocerebrosidase N370S mutant in Goucher lymphoblasts at 50 uM after 3 days relative to control
T2 sequence (whole entry): T1 sequence (P04062 whole entry) with N409S

Row | IC50 [1] [µM] | fold change (FC) [2] | SMILES | Activity (HL-60) [%]
1 | 46 | 2.1 | CCCCCCCCCCN1C[C@@H](O)[C@@H](O)[C@H](O)C1=O | 5.19
2 | 253 | 3.9 | CCCN(CCC)CCN1C[C@@H](O)[C@@H](O)[C@H](O)C1=O | 3.45
3 | 127 | 3.6 | CCCOCCCCCCN1C[C@@H](O)[C@@H](O)[C@H](O)C1=O | 4.33
4 | > 500 | 1.8 | O=C1[C@H](O)[C@H](O)CN1CCCCCCO | 3.57
5 | 463 | 2.9 | CCCCCCCCCCN1C[C@@H](O)[C@@H](O)[C@@H](O)C1=O | 10.22
6 |  |  | CCCCN1C[C@H](O)[C@@H](O)[C@H](O)[C@H]1CO | 2.69
7 | > 500 |  | CCCCCCCCCCN1CC(NC(C)=O)[C@@H](O)C(O)C1=O (single isomer, unassigned) | 7.58
8 | > 500 |  | O=C1[C@@H](O)[C@H](O)[C@H](O)CN1CCO | 2.95
9 | 102 | 2 | CCCCCCCCCN1C[C@@H](O)[C@@H](O)[C@H](O)C1=O | 4.71
10 | 175 | 6.2 | CCCCCCCCN1C[C@@H](O)[C@@H](O)[C@H](O)C1=O | 3.51
11 | > 500 | 4.1 | O=C1[C@@H](O)[C@H](O)[C@H](O)CN1CCCCCCO | 3.75
12 | 285 | 1.5 | CCCCCCCCCCN1C[C@@H](O)[C@@H](O)C1=O | 6.69
13 | > 500 |  | O=C1NC[C@@H](O)[C@@H](O)[C@@H]1O | 2.77
14 | > 500 | 2.5 | O=C1[C@H](O)[C@H](O)[C@H](O)CN1CCCCCCO | 3.23
15 | > 500 | 3.8 | CCCOCCN1C[C@@H](O)[C@@H](O)[C@H](O)C1=O | 2.39
16 | > 500 | 3.4 | O=C1[C@@H](O)[C@H](O)[C@H](O)CN1Cc1ccccc1 | 3.46
17 | > 500 | 1.8 | O=C1[C@@H](O)[C@H](O)[C@@H](O)CN1CCCCCCO | 3.44
18 | > 500 |  | CCCCCCCCN1C[C@@H](O)C(O)[C@H](O)C1 | 3.55
19 | > 500 | 1.3 | CC(=O)NC1CN(CCCCCCO)C(=O)C(O)[C@@H]1O (single isomer, unassigned) | 2.9
20 | 295 | 2 | CCCCCCCCCCN1C[C@H](O)[C@@H](O)[C@H](O)C1=O | 11.2
21 | > 500 |  | CCCCN1C[C@@H](O)[C@@H](O)[C@H](O)C1=O | 2.78
